# Screening data from PubChem BioAssay.
# STAT3 act: activators of IL-6 induced STAT3 signaling; activation (% of control), % at 5.6 µM; U3A cells, IL-6 STAT3-luciferase reporter, luminescence; 100% = signal with IL-6 EC80 alone; hit rate 0.91% among 190,000; AID 871;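 active means activation above the screen-wide mean of compound activation plus 3 SD, cut at about 130% in these data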;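 further: 0% = background luminescence of wells with medium and substrate only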
#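 System – human U3A cells carrying STAT3-luciferase construct · Probe or stimulus – Interleukin-6, 33 ng/mL · Schedule – compound 1 h, then IL-6 6 h at 37 °C · Signal – luminescence from STAT3-driven luciferase reporter · Evaluation – percent of IL-6-only median luminescence · Benchmarks – IL-6-only high control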
# STAT1 inh: reduces IFN-gamma driven STAT1 reporter signal | NIH 3T3 STAT1-luciferase reporter, luminescence | inhibition, % at 5.5 µM | hit rate 0.35% among 200,000 | AID 920;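 active means inhibition above a set limit, the mean inhibition across all tested compounds plus 3 SD, cut at about 34% in these data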;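 further: 0% = IFN-gamma with DMSO and 100% = IFN-gamma with 300 µM nifuroxazide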
# STAT3 inh: reduces IL-6 driven STAT3 reporter signal; U3A cells, IL-6 STAT3-luciferase reporter, luminescence; host cell line lacks STAT1; inhibition, % at 5.5 µM; hit rate 0.89% among 190,000; AID 862;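 active means inhibition above the mean inhibition across all screened compounds plus 3 SD, cut at about 44% in these data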;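 further: 0% = DMSO only wells and 100% = 100 µM nifuroxazide control wells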
# APP 5'UTR act: activates APP 5'UTR luciferase reporter; AID 1276; activation, % at 2 µM; SH-SY5Y APP 5'UTR luciferase reporter, luminescence; zero percent = DMSO vehicle wells; hit rate 1% among 190,000;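 active means activation above a set limit, based on mean plus 3 SD of controls, cut at about 140% in these data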
# STAT1 activator: activators of IFN-gamma induced STAT1 signaling. NIH 3T3 STAT1-luciferase reporter, luminescence; 100% = IFN-gamma alone, no compound. activation (% of control), % at 5.5 µM. hit rate 2.6% among 200,000. AID 932;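 active means activation above the screen-wide mean activation plus 3 SD, cut at about 130% in these data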;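 further: raw ratio to IFN-gamma control signal so 100% means no change and 0% no light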
# NF-kB expr up: NF-kB expression increase, human neuronal cells. NF-kB reporter expression; active compounds read high. fold change at 12.5 µM. hit rate 1.6% among 190,000. AID 1239; in the data active means fold change above about 3.3
# STAT1 activ conf: confirmation of STAT1 signaling activators; shares compounds with STAT1 activator; NIH 3T3 STAT1-luciferase reporter, IFN-gamma potentiation, luminescence; 100% = IFN-gamma EC80 alone, no compound; activation (% of control), % at 5.7 µM; hit rate 97% among 1,200; AID 1262;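 active means activation above a set limit carried over from the earlier primary STAT1 screen, cut at about 140% in these data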;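 further: simple ratio to median IFN-gamma plus DMSO wells so 0% means no light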
# NFkB act: counter-screen for STAT1 activators: NF-kappaB activation; shares compounds with STAT1 activator; HEK293T NF-kB luciferase reporter, TNF-alpha stimulated, luminescence; 100% = TNF-alpha with vehicle only; activation (% of control), % at 5.7 µM; hit rate 43% among 1,200; AID 1306;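 active means activation above the mean of solvent-only control wells plus 3 SD, set per campaign, cut at about 130% in these data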;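 further: TNF-alpha given at a submaximal dose yielding about 80% of full reporter signal; values are well signal over median control so 100% means no change and 0% no light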
# STAT3 act 2: counter-screen for STAT1 activators: human STAT3 activation | shares compounds with STAT1 activator | U3A cells STAT3-luciferase reporter, IL-6, luminescence; cells lack STAT1; 100 = IL-6 alone, no compound effect | activation (% of control), % at 5.7 µM | hit rate 46% among 1,200;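 active means activation above the solvent-only control well mean plus 3 SD, set per plate batch, cut at about 110% in these data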;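 further: 0% = no luminescence and 100% = median IL-6 plus DMSO wells; higher means more STAT3 reporter activation so hits are non-selective activators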
# * hit, by the source's call; . = not tested or not shown. This is a sample that favours compounds with a hit; in the whole collection about 5.1% have one here.
SMILES,STAT3 act,STAT1 inh,STAT3 inh,APP 5'UTR act,STAT1 activator,NF-kB expr up,STAT1 activ conf,NFkB act,STAT3 act 2
CCOC(=O)c1cnc2c(-c3ccccc3)cnn2c1N,69,-95,39,124,186*,7.4*,246*,119,99
OCCNc1c2ccccc2nc2ccccc12,130,-65,-26,6,158*,0.92,159*,133,117*
Cc1cccc(NC(=S)N2CCC(C(=O)c3ccc(F)cc3)CC2)c1C,113,3,-10,13,97,0.88,.,.,.
CCOc1ccccc1N(CC(=O)Nc1ccc(S(=O)(=O)N2CCOCC2)cc1)S(=O)(=O)c1ccc(Cl)cc1,103,0,-4,7,100,1.3,.,.,.
CCN(CC)c1ccc(NC(=O)c2cccc(C)c2OC)c(C)c1,97,-57,9,98,152*,4.2*,175*,137*,106
O=C(NCCN1CCOCC1)c1cc(Sc2ccccc2Cl)nc2ccccc12,104,-2,-4,-9,102,1,.,.,.
c1ccc(Nc2nc(-c3ccccn3)cs2)cc1,108,-63,-10,205*,158*,7.5*,226*,150*,126*
O=C(Nc1ccc2c(c1)OCCO2)c1ccc(Br)s1,67,-94,39,198*,184*,11*,255*,116,93
O=C(NC1=NCCCCC1)c1cccc2ccccc12,99,6,6,-7,94,1.2,.,.,.
COc1ccc2c(c1)c(=O)oc1cc(O)ccc12,.,-14,.,1,111,1.2,.,.,.
O=C(NC1=NCCS1)c1sc2ccccc2c1Cl,103,-79,2,146*,173*,7.1*,210*,130,116*
COc1ccc([N+](=O)[O-])cc1N(CC(=O)NCCCOC(C)C)S(C)(=O)=O,101,-3,5,-21,101,1.3,.,.,.
N/C(=N\OC(=O)c1ccc2c(c1)OCO2)c1cccc(Br)c1,105,-71,-1,79,162*,1.5,178*,129,111*
COc1ccc(/C(N)=N/OC(=O)c2cccs2)cc1OC,105,-66,-3,66,159*,1.9,140*,118,104
CC(=O)c1cccc(Nc2nc(-c3ccccc3)cs2)c1,106,-74,3,170*,168*,4.8*,230*,152*,112*
Cc1cccc(-c2nc(CS(=O)CC(=O)NC3CCCC3)c(C)o2)c1 (stereo not drawn),98,-6,8,7,106,1.1,.,.,.
CC(=Nc1ccccc1)c1sc2ccccc2c1O,124,-99,-23,132,190*,6.3*,228*,133*,150*
Cc1ccccc1/C=C1\CCCc2ccccc2C1=O,92,-63,8,116,158*,5.7*,195*,137*,110
O=C(N=Nc1ccc(NOC(=O)c2ccccc2Br)cc1)c1ccccc1O,97,3,12,16,96,1.4,.,.,.
Cc1ccsc1/C=N/Nc1nc2ccccc2[nH]1,103,-59,-1,145*,153*,5.3*,193*,132,107
O=[N+]([O-])c1cc2c(cc1/C=N/NS(=O)(=O)c1ccc(Br)cc1)OCO2,96,2,8,7,98,1,.,.,.
C=CCc1c(OC)ccc2ccc(=O)oc12,114,-8,-18,-6,107,1,.,.,.
Cc1ccc(/C(N)=N/OC(=O)c2cccs2)cc1,93,-72,8,.,164*,1.1,188*,142*,116*
Cn1/c(=N/N=C/c2ccccn2)sc2ccccc21,119,-56,-15,114,152*,5.3*,219*,142*,130*
Cc1noc(C)c1N=Nc1ccccc1C(=O)O,103,-1,2,17,102,0.91,.,.,.
SMILES,STAT3 act,STAT1 inh,STAT3 inh,APP 5'UTR act,STAT1 activator,NF-kB expr up,STAT1 activ conf,NFkB act,STAT3 act 2
COc1ccc(NS(=O)(=O)c2ccc(O)c(NC(=O)c3ccc(S(=O)(=O)N4CCCCCC4)cc3)c2)cc1,96,4,3,12,96,1.1,.,.,.
O=C(CCCc1ccccc1)Nc1ccc2c(c1)OCCO2,76,-57,32,203*,151*,8*,162*,127,119*
Cc1ccc(/C=C(\C#N)C(=O)Nc2ccccn2)o1,103,-100,2,100,187*,4.3*,205*,138*,111*
O=C(CC(=O)c1ccccc1)Nc1ccc2c(c1)OCCO2,105,-64,0,129,159*,3.9*,192*,131,117*
C(=N\Nc1nc2ccccc2s1)/c1ccc2c(c1)OCO2,118,-119,-27,180*,209*,3.8*,272*,123,124*
CC(=O)OCCCN1c2ccccc2Nc2nnc(-c3ccccc3)cc21,92,-63,14,171*,158*,2.1,192*,127,95
O=C(CSc1nnc2ccccn12)c1ccc2c(c1)OCCO2,112,-62,-10,123,158*,3.2,186*,132,130*
Cc1ccc(-c2c3c(nc4sc(C(N)=O)c(N)c24)CCC3)cc1,87,-12,19,14,111,0.88,.,.,.
Fc1cccc2sc(Nc3nc4cc5c(cc4s3)OCO5)nc12,115,-84,-18,139*,175*,3.5*,213*,141*,125*
CC(C)c1ccc(NC(=O)N2CCc3ccccc3C2)cc1,114,-62,-9,86,156*,3,148*,131,120*
COc1ccc(NC(=O)Cn2c(NCC(C)O)nc3ccccc32)cc1Cl (stereo not drawn),96,-9,6,17,109,1.2,.,.,.
Cc1ccc(/C(N)=N/OC(=O)c2ccc(C)cc2Cl)cc1,67,-72,41,162*,164*,1.6,207*,97,81
Cc1cc(SCC(=O)Nc2cccc(S(N)(=O)=O)c2)c(C)cc1Br,96,12,10,-2,90,1.1,.,.,.
CCOC(=O)c1cc(-c2ccc(OC)cc2)n(CCC(=O)NC2CCN(Cc3ccccc3)CC2)c1C,109,-5,-1,0,105,0.85,.,.,.
CC(=O)Nc1cccc(NC(=O)c2cc3ccccc3o2)c1,93,-62,11,125,156*,3.4*,178*,135*,109
S=C(NCc1ccc2c(c1)OCO2)NC1CC1,100,-5,9,2,102,1.2,.,.,.
C=C(C)CN(CC)C(=O)CCc1nnc(CCCc2ccccc2)o1,114,-61,-11,85,154*,2.4,172*,133,123*
